Compound activity from PubChem BioAssay.
KCNQ1 inh: blocks the human KCNQ1 potassium channel. CHO-K1 KCNQ1, FluxOR thallium flux fluorescence; active compounds read high. 1.3% of 310,000 active. P51787. B-score at 10 µM. AID 2642;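 active = compounds whose thallium flux B-score, printed positive for inhibition, exceeds three library SD while starting fluorescence stays within three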;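 note: channel opened by potassium depolarization with thallium stimulus after 20 min compound exposure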
KCNK3 block: human KCNK3 channel inhibition, primary screen; AID 602410; CHO-KCNK3 thallium flux, FluxOR fluorescence; active compounds read low; B-score at 10 µM; O14649; 0.84% of 340,000 active;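 active = B-score under library mean minus 4 SD, starting fluorescence ratio at most library mean plus 5 SD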;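 note: more negative B-score means stronger inhibition of thallium flux through KCNK3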
Target sequence (O14649 whole entry, looked up): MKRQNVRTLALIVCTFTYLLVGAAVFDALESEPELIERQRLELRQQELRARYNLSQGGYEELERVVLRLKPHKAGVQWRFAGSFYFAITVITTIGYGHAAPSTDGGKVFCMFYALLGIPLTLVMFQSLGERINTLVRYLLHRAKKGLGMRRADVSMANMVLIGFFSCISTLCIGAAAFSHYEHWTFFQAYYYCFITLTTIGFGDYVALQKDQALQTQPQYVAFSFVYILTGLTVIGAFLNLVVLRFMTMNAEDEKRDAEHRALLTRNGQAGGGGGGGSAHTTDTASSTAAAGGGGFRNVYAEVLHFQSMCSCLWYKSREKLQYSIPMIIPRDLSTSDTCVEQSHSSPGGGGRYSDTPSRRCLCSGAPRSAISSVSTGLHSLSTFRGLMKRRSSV
KCNQ1 act: potentiators or activators of human KCNQ1 potassium channel; P51787; CHO-K1 KCNQ1, thallium flux FluxOR fluorescence; active compounds read high; B-score at 10 µM; 0.35% of 310,000 active; AID 2648;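 active = fluorescence ratio B-score, a plate-corrected score, at least three library SD, with initial intensity B-score within 5 SD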
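Test system: CHO-K1 cells stably expressing KCNQ1 / Medium: assay buffer / Also added: depolarizing K+/Tl+ stimulus, K2SO4 and Tl2SO4 each 12.5 mM in 5x stock / Incubation: 90 min dye loading and 20 min compound exposure, both at room temperature / Signal: thallium influx via FluxOR fluorescence, kinetic imaging / Evaluation: B score of baseline-normalized fluorescence ratio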
KCNK9 block: human KCNK9 channel inhibition | Q9NPC2 | B-score at 10 µM | AID 488922 | 1.2% of 310,000 active | HEK293 KCNK9, FluxOR thallium flux fluorescence; active compounds read low;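 active = ratio B-score over 3 SD below the library mean, with starting fluorescence within 5 SD of its mean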;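 note: negative B-score means less thallium flux so channel inhibition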
hERG rescue: compounds protecting human hERG from proarrhythmic drug block | Q12809 | CHO-hERG, FluxOR thallium flux, dofetilide IC70 present | activation (rescue from dofetilide block), less the hit threshold, % at 10 µM | 0.51% of 310,000 active;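 active = activation above the mean of controls blocked by dofetilide plus 5 SD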;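 note: thallium influx through hERG after potassium depolarization seen as dye fluorescence rise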
KCNK9 block conf: confirmation of human KCNK9 potassium channel inhibitors | shares compounds with KCNK9 block | HEK293 KCNK9 cells, FluxOR thallium flux fluorescence | inhibition, % at 10 µM | 43% of 4,900 active;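 active = thallium signal inhibited by more than 5 SD of the compound-free buffer control wells, on both duplicate plates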
Kir2-1 spec: tests whether KCNK9 modulators also affect mouse Kir2.1 | shares compounds with KCNK9 block | Kir2.1 cells, FluxOR thallium flux fluorescence | inhibition, % at 10 µM | 4% of 4,900 active | AID 492993;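 active = thallium signal drop more than 5 SD beyond the mean of the no-compound control wells, seen in both duplicate plates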;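 note: signal is fluorescence rise after thallium addition divided by baseline fluorescence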
HEK293 Tl ctr: second counter-screen for KCNK9 modulators: effect in non-induced cells; shares compounds with KCNK9 block; non-induced KCNK9-HEK293, FluxOR thallium flux; inhibition, % at 10 µM; 40% of 4,900 active; AID 492997;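 active = thallium signal drop beyond 5 SD of the untreated control mean, on both duplicate plates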
Hits are given with their value. A selection: hits, their analogues and other compounds. The true share with any hit is near 3.1%.

Screening CCOc1ccc(C(=O)Nc2cc(NC(=O)c3ccc(OCC)c(Cl)c3)cc(C(=O)O)c2)cc1Cl returned KCNQ1 inh inactive, KCNK3 block inactive, KCNQ1 act inactive, KCNK9 block inactive, hERG rescue inactive, KCNK9 block conf inactive, Kir2-1 spec inactive and HEK293 Tl ctr inactive.
Screening CC(=O)c1cccc(CN2CCCC(N3CCN(c4ccccc4F)CC3)C2)c1 (stereo not given) returned KCNQ1 inh inactive, KCNK3 block inactive, KCNQ1 act inactive, KCNK9 block inactive, hERG rescue inactive, KCNK9 block conf inactive, Kir2-1 spec inactive and HEK293 Tl ctr inactive.
Screening Cc1cccc(NC(=O)CN2CCN(C(=O)CN3C(=O)NC4(CCCCC4C)C3=O)CC2)c1C (stereo not given) returned KCNK3 block inactive.
For OC(COC(c1ccc(Cl)cc1)c1ccc(Cl)cc1)CN1CCN(c2ccccn2)CC1 (stereo not given) the results were KCNQ1 inh inactive, KCNK3 block inactive, KCNQ1 act inactive, KCNK9 block inactive, hERG rescue inactive, KCNK9 block conf inactive, Kir2-1 spec inactive and HEK293 Tl ctr inactive.
CCOC(=O)C1(CCOc2ccccc2)CCN(Cc2ccncc2)CC1 was read as KCNQ1 inh inactive, KCNK3 block inactive, KCNQ1 act inactive, KCNK9 block inactive and hERG rescue inactive.
Cc1ccc2nc(NC(=S)NC(=O)c3ccco3)sc2c1 was read as KCNQ1 inh inactive, KCNK3 block inactive, KCNQ1 act 57, KCNK9 block inactive, hERG rescue 36, KCNK9 block conf inactive, Kir2-1 spec inactive and HEK293 Tl ctr inactive.
Screening COc1ccc(CCNC(=O)C2CCN(S(=O)(=O)c3ccc4c(c3)oc(=O)n4C)CC2)cc1OC returned KCNQ1 inh inactive, KCNK3 block inactive, KCNQ1 act inactive, KCNK9 block inactive and hERG rescue inactive.
CC(=O)CCC1C2C(O)C(C(C)C)C(OC(=O)/C=C/c3ccccc3)CC12C (stereo not given) was read as KCNQ1 inh inactive, KCNK3 block inactive, KCNQ1 act inactive, KCNK9 block inactive, hERG rescue inactive, KCNK9 block conf inactive, Kir2-1 spec inactive and HEK293 Tl ctr inactive.
`COc1ccc(/C=N/Nc2cc(N3CCCC3)nc(N3CCCC3)n2)cc1` gave KCNQ1 inh 8, KCNK3 block inactive, KCNQ1 act inactive, KCNK9 block inactive, hERG rescue inactive, KCNK9 block conf inactive, Kir2-1 spec inactive and HEK293 Tl ctr inactive.
Screening Cc1ccc(NC(=O)CCN2C(=O)C3C4CCC(C4)C3C2=O)cc1Cl (stereo not given) returned KCNQ1 inh inactive, KCNK3 block inactive, KCNQ1 act inactive, KCNK9 block inactive and hERG rescue inactive.
For CCCC(c1nnnn1CC1CCCO1)N1CCN(c2nc3ccccc3s2)CC1 (stereo not given) the results were KCNQ1 inh inactive, KCNK3 block inactive, KCNQ1 act inactive, KCNK9 block inactive and hERG rescue inactive.
For Cc1cc(C)n2c(Nc3ccc4c(c3)OCCO4)c(-c3ccccc3)nc2n1 the results were KCNQ1 inh inactive, KCNK3 block inactive, KCNQ1 act inactive, KCNK9 block -11, hERG rescue inactive, KCNK9 block conf 39%, Kir2-1 spec inactive and HEK293 Tl ctr 28%.
Screening CN(C)CCCn1c2c3ccccc3ccc2c2oc(=O)c3ccccc3c21 returned KCNK3 block inactive.
N/C(CN1CCCCC1)=N\S(=O)(=O)c1cc(Cl)cc(Cl)c1 was read as KCNQ1 inh inactive, KCNK3 block inactive, KCNQ1 act inactive, KCNK9 block inactive and hERG rescue inactive.
For O=c1c2ccccc2c(-c2ccccc2)nn1Cc1c(Cl)cccc1Cl the results were KCNQ1 inh inactive, KCNK3 block inactive, KCNQ1 act inactive, KCNK9 block -10, hERG rescue inactive, KCNK9 block conf 33%, Kir2-1 spec inactive and HEK293 Tl ctr 36%.
`CC1(C)CC(=O)C2=C(C1)c1c(ccc3ccccc13)NC2c1ccc(C(=O)O)cc1` (stereo not given) gave KCNQ1 inh inactive, KCNK3 block inactive, KCNQ1 act inactive, KCNK9 block inactive and hERG rescue inactive.
For CCc1ccc(CN2CCCC(C(=O)Nc3ccccc3-c3ccc(OC)cc3)C2)o1 (stereo not given) the results were KCNQ1 inh inactive, KCNK3 block inactive, KCNQ1 act inactive, KCNK9 block -8.7, hERG rescue inactive, KCNK9 block conf inactive, Kir2-1 spec inactive and HEK293 Tl ctr 28%.
Screening Cn1c(N)c(C(=O)COC(=O)/C=C/c2cccc(Cl)c2)c(=O)n(C)c1=O returned KCNK3 block inactive.
Screening O=C(CN1CCC(Cc2ccccc2)CC1)NC(=O)NC1CCCCC1 returned KCNQ1 inh inactive, KCNK3 block inactive, KCNQ1 act inactive, KCNK9 block inactive, hERG rescue inactive, KCNK9 block conf inactive, Kir2-1 spec inactive and HEK293 Tl ctr inactive.
For CNc1cc(N2CCCC2)ccc1[N+](=O)[O-] the results were KCNQ1 inh inactive, KCNK3 block inactive, KCNQ1 act inactive, KCNK9 block inactive and hERG rescue inactive.
CC(C)Oc1ccc(CNC(=O)c2ccc3c(c2)N(C)CCS3)cc1 was read as KCNQ1 inh inactive, KCNK3 block inactive, KCNQ1 act inactive, KCNK9 block inactive, hERG rescue inactive, KCNK9 block conf inactive, Kir2-1 spec inactive and HEK293 Tl ctr inactive.
O=C(CN1C(=O)C(c2ccccc2)Oc2cccnc21)NCc1ccccc1F (stereo not given) was read as KCNQ1 inh inactive, KCNK3 block inactive, KCNQ1 act inactive, KCNK9 block inactive and hERG rescue inactive.
CCC(C(=O)NCCCc1ccccc1)n1nc(C)c2c(C)n(-c3ccccc3)nc2c1=O (stereo not given) was read as KCNQ1 inh inactive, KCNK3 block inactive, KCNQ1 act inactive, KCNK9 block inactive and hERG rescue inactive.
O=C(NC(=Nc1nc2ccccc2o1)NC(=O)c1ccccc1)c1ccccc1 was read as KCNQ1 inh inactive, KCNK3 block inactive, KCNQ1 act inactive, KCNK9 block inactive and hERG rescue inactive.
CCOc1ccc(OCCOC(=O)C2CCN(S(=O)(=O)c3ccc(C)c(C)c3)CC2)cc1 was read as KCNQ1 inh inactive, KCNK3 block inactive, KCNQ1 act inactive, KCNK9 block inactive, hERG rescue inactive, KCNK9 block conf inactive, Kir2-1 spec inactive and HEK293 Tl ctr inactive.
Screening COc1ccc(Cl)cc1NC(=O)CSc1cccc[n+]1[O-] returned KCNK3 block inactive.
For Cc1cccc(C(=O)Nc2cccc3cccnc23)c1 the results were KCNQ1 inh inactive, KCNK3 block inactive, KCNQ1 act inactive, KCNK9 block inactive and hERG rescue inactive.
